RGS4 pot – RGS4 potentiators or activators, primary screen, cell-based, HEK293 M3R inducible RGS4, calcium flux; carbachol calcium flux Fluo4; stronger effect = lower value; B-score at 10 µM; 0.92% of 310,000 active; AID 463111, 2010;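 active = B-score of the integrated calcium signal more than 4 SD below the library mean, with starting fluorescence not abnormally high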;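 note: negative B-score means reduced calcium response which marks RGS4 activation or potentiation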
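test system = HEK293 cells with stable M3R and inducible RGS4 | schedule = recording 10 s baseline at 1 Hz, 100 s post-agonist | technique = Fluo4-AM (2 µM) calcium-flux fluorescence, kinetic read | measure = Agonist-evoked peak-minus-minimum fluorescence over baseline, integrated ratio, B score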
RGS4 inh – RGS4 inhibitors, primary screen, cell-based, HEK293 M3R inducible RGS4, calcium flux | B-score at 10 µM | 0.45% of 310,000 active | Fluo-4 calcium flux; stronger effect = higher value; triggered by carbachol at its EC20 | AID 463165, 2010;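 active = B-score, a plate-corrected calcium signal, over three deviations above library mean, with baseline fluorescence within five deviations of library mean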;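 note: RGS4 expression induced by doxycycline in cells with stable M3 receptor; B-score is computed from the integrated fluorescence ratio over baseline after carbachol; higher B-score means a larger calcium signal and so more RGS4 inhibition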
Target sequence (P49798 whole entry, looked up): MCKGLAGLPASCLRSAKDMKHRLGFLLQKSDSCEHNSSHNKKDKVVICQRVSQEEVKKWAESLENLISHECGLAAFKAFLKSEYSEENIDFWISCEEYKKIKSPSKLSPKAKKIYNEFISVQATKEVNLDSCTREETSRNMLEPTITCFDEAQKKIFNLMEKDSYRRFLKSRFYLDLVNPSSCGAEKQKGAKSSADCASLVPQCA
MrgX1 antagonist – antagonists of human MrgX1 receptor, primary screen, HEK293 cells, Fluo-4 calcium flux; Mas-related G-protein coupled receptor member X1 (Homo sapiens), Q96LB2; AID 588676, 2011; 1.3% of 310,000 active; BAM8-22 antagonism; stronger effect = lower value; B-score at 10 µM;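 active = calcium-response B-score plate-corrected more than 3 library SD below zero, starting fluorescence within 5 deviations, no agonist response on first addition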;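 note: peak minus trough fluorescence over baseline after final BAM8-22 challenge near maximal dose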
Target sequence (Q96LB2 whole entry, looked up): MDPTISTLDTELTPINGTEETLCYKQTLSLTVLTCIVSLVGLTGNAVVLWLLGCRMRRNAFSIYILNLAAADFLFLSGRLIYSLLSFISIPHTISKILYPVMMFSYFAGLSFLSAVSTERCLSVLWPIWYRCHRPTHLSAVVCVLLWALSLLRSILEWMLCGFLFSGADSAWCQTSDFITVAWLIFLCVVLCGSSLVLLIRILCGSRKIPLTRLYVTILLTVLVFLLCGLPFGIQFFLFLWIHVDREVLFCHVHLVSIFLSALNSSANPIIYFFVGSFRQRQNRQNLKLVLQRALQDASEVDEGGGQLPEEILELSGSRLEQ
MrgX1 ag – agonists of human MrgX1 receptor, primary screen, HEK293 cells, Fluo-4 calcium flux | Mas-related G-protein coupled receptor member X1 (Homo sapiens), Q96LB2 | Fluo-4 calcium fluorescence, agonist mode; stronger effect = higher value | B-score at 10 µM | 0.44% of 310,000 active | AID 588627, 2011;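 active = calcium response B-score plate-corrected fluorescence ratio at least 3 library SD, with starting fluorescence B-score inside 5 SD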
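Material: MrgX1-expressing HEK293 cells / Dosing: compound as first of three additions / Incubation: overnight seeding, then 1 h dark dye loading / Signal: Fluo-4 NW calcium fluorescence / Evaluation: B-scored fluorescence response ratio / Benchmarks: positive and negative control wells on each plate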
MrgX1 allo act – positive allosteric modulators of MrgX1, primary screen, HEK293 cells, Fluo-4 calcium flux; B-score at 10 µM; AID 588675, 2011; 0.63% of 310,000 active; FDSS; stronger effect = higher value;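 active = plate-corrected calcium response at least 3 library SD above typical, normal starting fluorescence, not activating the receptor alone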;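 note: compound read alongside a low EC10 to EC30 dose of BAM8-22 agonist; peak minus trough fluorescence over baseline measured at the second addition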
MrgX1 allo conf – MrgX1 positive allosteric modulators, duplicate retest, confirmation, HEK293 cells, Fluo-4 calcium flux. shares compounds with MrgX1 allo act. Fluo-4 calcium fluorescence, FDSS. activation (ratio percentage), % at 10 µM. 13% of 1,200 active;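 active = ratio at least 3 SD above the weak peptide control, stable starting fluorescence, no direct agonism earlier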;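 note: compound followed by low BAM8-22 agonist challenge near EC20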
HEK293 Ca flux – nonspecific calcium signal in parental HEK293, confirmation, counter-screen for MrgX1 antagonist project, parental HEK293 cells, Fluo-4 calcium flux. Fluo-4 calcium fluorescence, FDSS. 2% of 4,000 active. shares compounds with MrgX1 antagonist. fluorescence ratio F(max-min)/F0 at 10 µM. AID 624111, 2012;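 active = duplicate-averaged calcium fluorescence ratio at least three times the standard deviation of buffer wells, a nonspecific response in parental cells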
HEK293 Ca counter – calcium response in parental HEK293 cells, primary screen, counter-screen for MrgX1 allosteric activator project, cell-based, Fluo-4 calcium flux, duplicate | shares compounds with MrgX1 antagonist | Fluo-4 fluorescence ratio; stronger effect = higher value | fluorescence ratio F(max-min)/F0 at 10 µM | 0.4% of 4,000 active;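 active = calcium fluorescence ratio, averaged over duplicates, at least 3 SD of the buffer-well ratio, meaning a nonspecific response in receptor-free cells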;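 note: untransfected parental HEK293 lacking MrgX1 used as counterscreen for MrgX1 allosteric activators; fluorescence change taken during the second addition on a kinetic imager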
HEK293 Ca cntr2 – calcium response in parental HEK293 cells, primary screen, counter-screen for MrgX1 agonist project, cell-based, Fluo-4 calcium flux, duplicate, agonist mode; shares compounds with MrgX1 antagonist; fluorescence ratio F(max-min)/F0 at 10 µM; 8.7% of 4,000 active; Fluo-4 calcium fluorescence (FDSS); stronger effect = higher value; AID 624115, 2012;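 active = calcium fluorescence ratio at least three times the spread of buffer wells, meaning a non-specific response in parental cells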
Numbers stand for hits; i = inactive; nt = not tested or not shown. Hits are enriched below; roughly 3.5% of the tested compounds scored in any of these assays.

SMILES	RGS4 pot	RGS4 inh	MrgX1 antagonist	MrgX1 ag	MrgX1 allo act	MrgX1 allo conf	HEK293 Ca flux	HEK293 Ca counter	HEK293 Ca cntr2
Cc1cccc(N2CCN(C(=S)NCCc3ccccc3)CC2)c1C	i	i	i	i	i	nt	nt	nt	nt
Cc1ccc(Nc2cc(C)c3c(O)cccc3n2)cc1C	i	i	i	i	i	nt	nt	nt	nt
CC1=C(C(=O)Nc2ccc(Cl)cc2)C2(CCCCC2)C(C(N)=O)C(=S)N1 (centres undefined)	i	i	i	i	12	i	i	i	i
CCOC(=O)c1c(-c2ccc(C)s2)csc1N	i	i	i	i	9.1	i	i	i	i
COc1ccc(CC(=O)OCC(=O)Nc2ccc3c(c2)OCO3)cc1	i	i	i	i	10	i	i	i	i
CC(C)(C)CC(=O)Nc1ccc(-c2nnc3n2CCCCC3)cc1	i	i	i	i	i	nt	nt	nt	nt
COc1ccc(-c2nn(-c3ccccc3)cc2CO)cc1	i	i	i	i	9.97	i	i	i	i
Clc1ccc(-n2nnnc2-c2ccccc2)cc1	nt	nt	i	i	i	nt	nt	nt	nt
CN(Cc1ccccc1)Cc1nc2c(c(=O)n(C)c(=O)n2C)n1CCCc1ccccc1	i	i	i	i	8.1	i	i	i	i
COc1cccc(/C=C2\Oc3cc(OCC(=O)N4CCC[C@H]4C(=O)O)ccc3C2=O)c1	i	i	i	i	i	nt	nt	nt	nt
CCSc1nnc2n(-c3ccc(OC)cc3)c(=O)c3c4c(sc3n12)CCCC4	i	i	i	i	i	nt	nt	nt	nt
COc1cccc(CNc2ccc([N+](=O)[O-])cc2Cl)c1O	i	i	i	i	24.6	13.0%	i	i	i
O=C(NC(=S)NC1CCN(Cc2ccccc2)CC1)c1ccc(F)cc1	i	i	i	i	i	nt	nt	nt	nt
CC(=O)N(c1ccccc1C)S(=O)(=O)c1ccc(Cl)cc1	i	i	i	i	8.7	i	i	i	i
CCOC(=O)N1CCN(C(=S)Nc2cc(S(=O)(=O)N3CCOCC3)ccc2Cl)CC1	i	i	i	i	9.2	i	i	i	i
COc1ccc(C(=O)NCCOC(C)C)cc1OC1CCN(C(C)=O)CC1	i	i	i	i	i	nt	nt	nt	nt
Cc1ccc(C(=O)NC2CCCCC2)cc1	i	i	i	i	i	nt	nt	nt	nt
COc1cc(NC(=O)c2cccs2)c(C(=O)OCC(=O)NC(=O)NCc2ccccc2)cc1OC	i	i	i	i	i	nt	nt	nt	nt
O=S(=O)(NC1Cc2ccccc2C1)c1ccccc1	i	i	i	i	i	nt	nt	nt	nt
Cc1ccc(CNC(=O)C2CCCN2S(=O)(=O)c2ccc(F)cc2)cc1 (centres undefined)	i	i	i	i	i	nt	nt	nt	nt
CN(Cc1ccccc1)C(NC(=O)c1ccco1)C(Cl)(Cl)Cl (centres undefined)	i	i	i	i	6.6	i	i	i	i
CC(=O)Nc1ccc(NC(=O)CCNC(=O)c2ccccc2Cl)cc1	i	i	i	i	i	nt	nt	nt	nt
C=CCSc1nc2ccccc2c(=O)n1C1CCOC(C)(C)C1 (centres undefined)	i	i	i	i	11.4	i	i	i	i
CCOC(=O)CC(NS(=O)(=O)c1ccc2[nH]c(=O)sc2c1)c1ccc(C)cc1 (centres undefined)	i	i	i	i	i	nt	nt	nt	nt
O=C(NCc1ccc(S(=O)(=O)Nc2ccccc2Cl)s1)c1ccccc1	i	i	i	i	i	nt	nt	nt	nt
SMILES	RGS4 pot	RGS4 inh	MrgX1 antagonist	MrgX1 ag	MrgX1 allo act	MrgX1 allo conf	HEK293 Ca flux	HEK293 Ca counter	HEK293 Ca cntr2
CC(=O)/C(=C(/O)c1ccccc1)c1nc2ccccc2[nH]1	i	i	i	i	11.8	i	i	i	i
Nc1c2c(nc3ccc(Br)cc13)N(c1ccccc1)CC2	nt	nt	i	i	i	nt	nt	nt	nt
CC(C)(C)C(=O)c1cnc(Nc2ccccc2Cl)s1	i	i	i	i	7.1	i	i	i	i
CCOC(=O)c1c(-c2ccc(C)cc2)csc1NC(=O)C1CCCO1 (centres undefined)	i	i	i	i	13	19%	i	i	i
CCOC(=O)c1cnc2c(OC)cccc2c1Nc1ccc2c(c1)OCCO2	i	i	i	i	i	nt	nt	nt	nt
O=C(Nc1nnc(SCC(=O)N2CCCCC2)s1)c1cccs1	i	i	i	i	7.07	i	i	i	i
Cn1nc(C(F)(F)F)c(-c2ccc(Br)cc2)c1NC(=O)c1ccco1	i	i	i	i	20	i	i	i	i
Cc1cccc(C)c1NC1=NC(=S)N(c2ccc(C(=O)O)cc2)C12CCCCC2	i	i	i	i	7.24	i	i	i	i
O=C(Nc1ccc(S(=O)(=O)N2CCOCC2)cc1)C1CC1	i	i	i	i	15	i	i	i	i
Cc1nnc(SCC(=O)c2cc(C)n(-c3ccc4c(c3)OCO4)c2C)s1	i	i	i	i	16	i	i	i	i
Cc1cc(C)n(C(=O)CNc2ccc(C)c(C)c2)n1	i	i	i	i	8.56	i	i	i	i
CC1CCc2c(sc(NC(=O)CSc3ncn[nH]3)c2C#N)C1 (centres undefined)	i	i	i	i	i	nt	nt	nt	nt
COc1cccc(CNc2cccc(C(F)(F)F)c2)c1O	i	i	i	i	35.5	10.3%	i	i	i
CCC(=O)N1CCN=C1SCc1cccc(F)c1	i	i	i	i	i	nt	nt	nt	nt
O=C(COC(=O)c1cc(=O)[nH]c2ccccc12)NC1CCCCCCC1	i	i	i	i	9.7	i	i	i	i
Cc1ccc(CN2CCSc3ccc(C(=O)NC4CCCC4)cc32)cc1	i	i	i	i	9.37	i	i	i	i
CC(C)Nc1nc(Cl)nc(Nc2ccccc2)n1	i	i	i	i	i	nt	nt	nt	nt
Cn1c(SCC(=O)N2CCCC2=O)nnc1-c1ccccc1F	i	i	i	i	8.8	i	i	i	i
CCC(=O)N(CCc1ccccc1)Cc1cc2cc(OC)ccc2[nH]c1=O	i	i	i	i	10	i	i	i	i
